From ChEMBL document CHEMBL1125931, “Fluorescent markers for hypoxic cells: a study of nitroaromatic compounds, with fluorescent heterocyclic side chains, that undergo bioreductive binding” (J Med Chem, 1991)

Experiments:
[1] = Binding of fluorescence moiety to hypoxic cells measured in flow cytometry assay at conc of 10e-4 M.; type: functional, Cricetulus griseus
Outline: (§1)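 V79 379A Chinese hamster cells (suspension culture, MEM with 7.5% fetal calf serum) incubated at 37 °C with 10^-4 M drug under aerobic or hypoxic gassing (air or N2, each + 5% CO2); DMSO final ≤1%. Flow cytometry after 6 h: excitation 365 nm, emission >390 or 410 nm; naphthalimides excited 458 nm, emission 510–560 nm. Mean fluorescence, arbitrary units, normalized for PMT gain and laser power.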

[2] = Binding of fluorescence moiety to oxic cells measured in flow cytometry assay at conc of 10e-4 M.; type: functional, Cricetulus griseus; outline: as §1
[3] = Cellular content after 4 hr incubation with compound under aerobic condition at 37 C.; type: functional; details: Cricetulus griseus
Outline: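 Aerobic V79 Chinese hamster cells exposed to 10^-4 M extracellular drug for 4 h at 37 °C, then washed with PBS. Cell content measured by HPLC with an acetonitrile gradient, 50–75% over 10 min with 390 nm detection or 30–50% with 340 nm detection depending on compound. Reported as fmol per cell; about 0.1 fmol/cell corresponds to equilibration with the extracellular space.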

| SMILES | Fluorescence Intensity [1] | Fluorescence Intensity [2] | Uptake [3] |
| --- | --- | --- | --- |
| COc1ccc2cc(Cn3ccnc3[N+](=O)[O-])c(=O)oc2c1 | 203 | 85 | – |
| O=C(CNCCCN(CCO)CCO)Nc1ccc2c3c(cccc13)C(=O)N(CCCn1ccnc1[N+](=O)[O-])C2=O | 24 | 13 | < 0.005 fmol/cell |
| Br.COc1ccc2c(CSCCN)cc(=O)oc2c1 | 77 | 19 | – |
| Nc1ccc2c3c(cccc13)C(=O)N(CCCn1ccnc1[N+](=O)[O-])C2=O | 335 | 17 | 98 fmol/cell |
| CC(=O)Nc1ccc2c3c(cccc13)C(=O)N(CCCn1ccnc1[N+](=O)[O-])C2=O | 37 | 12 | 0.04 fmol/cell |
| COc1ccc2c(Cn3ccnc3[N+](=O)[O-])cc(=O)oc2c1 | 361 | 24 | – |
| COc1cc2cc(Cn3ccnc3[N+](=O)[O-])c(=O)oc2cc1OC | 1149 | 238 | – |
| Nc1ccc2c3c(cccc13)C(=O)N(CCCCCCCCCn1ccnc1[N+](=O)[O-])C2=O | 263 | 78 | 105 fmol/cell |
| COc1cc2nc(N3CCN(CC(O)Cn4ccnc4[N+](=O)[O-])CC3)nc(N)c2cc1OC (centres undefined) | 85 | 39 | – |
| COc1ccc2cc(C(=O)NCCN(CCO)CC(O)Cn3ccnc3[N+](=O)[O-])c(=O)oc2c1 (centres undefined) | 412 | 24 | – |
| COc1cc2oc(=O)cc(Cn3ccnc3[N+](=O)[O-])c2cc1OC | 1461 | 64 | – |
| Nc1ccc2c3c(cccc13)C(=O)N(CCCCCn1ccnc1[N+](=O)[O-])C2=O | 235 | 42 | 93 fmol/cell |
